# High-throughput results as filed in PubChem.
# UBC9 SUMO inh = inhibitors of human SUMOylation (UBC9); inhibition, % at 35 µM; P63279; AID 2006; HTRF SUMOylation assay, SAE1/SAE2 + UBC9, in vitro; actives 0.36% (n = 290,000); in the data active means inhibition above about 50%, passing the limit was not always enough
# G6PDH counter = L. mesenteroides G6PDH inhibition counter-screen; AID 1020; actives 0.12% (n = 200,000); Purified L. mesenteroides G6PDH, diaphorase/resazurin coupled fluorescence, 45 min; inhibition, % at 5 µM; in the data active means inhibition above about 50%
# HKDC1 inh = inhibitors of human hexokinase HKDC1; inhibition, % at 20 µM; recombinant HKDC1, G6PDH/diaphorase resazurin coupled fluorescence; actives 0.16% (n = 340,000); Q2TB90; AID 493160;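 active means inhibition above about 35% when tested at 20 µM, limit read from the data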;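 further: plate controls were DMSO wells with enzyme for no effect and DMSO wells lacking enzyme for full effect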
#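 Test system: recombinant HKDC1 (HK5) hexokinase enzyme, produced in-house / Doses: 20 µM test compound, 1% DMSO / Timing: 90 min, room temperature / Detection: G6PDH/diaphorase-coupled fluorescence, 1 mM NADP, 100 µM resazurin, 525/613 nm / Control set: DMSO wells with and without enzyme mix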
# Diaphorase inh = counter-screen for diaphorase-based assays: diaphorase inhibitors and chemical oxidizers | diaphorase resazurin-to-resorufin fluorescence, NADH, 16 min; bacterial (C. kluyveri) enzyme, not human | inhibition, % at 20 µM | actives 0.69% (n = 190,000) | AID 1217;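 active means primary screen inhibition at 20 µM above a set limit, cut at about 50% in these data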;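 further: plate controls were DMSO with full reaction for no effect and wells lacking NADH for full effect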
#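 System: Diaphorase enzyme from Clostridium kluyveri | Amount: Enzyme working solution with 0.14 U/mL diaphorase | Benchmarks: No-NADH positive control and DMSO neutral control | Signal: Fluorescence of resorufin formed from resazurin, Ex 544/Em 590 nm | Schedule: 16-min room-temperature incubation before reading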
# p97 inhibitor = blocks human p97 ATPase activity | P55072 | recombinant p97 ATPase, Kinase-Glo ATP luminescence, 3 h | inhibition, % at 8 µM | actives 0.42% (n = 220,000) | AID 1481; in the data active means inhibition above about 15%;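 further: 0% = DMSO vehicle and 100% = wells lacking enzyme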
# Active calls of the source: *; / = no result given. Rows were chosen to be rich in hits. Some 0.95% of all compounds tested hit in one or more screens of this group.
SMILES,UBC9 SUMO inh,G6PDH counter,HKDC1 inh,Diaphorase inh,p97 inhibitor
Nc1c(C(=O)Nc2ccc(F)cc2)sc2nc(-c3ccco3)ccc12,74.5*,11.6,3.2,46.8,7.7
COc1cc2c(cc1O)CC[n+]1cc3c(OC)c(OC)ccc3cc1-2,-4.5,15.6,0.8,-7.8,7.6
CC(C)n1nccc1NC(=O)Nc1ccccc1,25.0,/,-4.0,/,/
COc1ccc(S(=O)(=O)N2CCN(c3ccc4nnc(-c5ccccc5)n4n3)CC2)cc1,14.7,6.0,14.1,52.8*,13.5
COc1ccc(/C=N\NC(=S)SCN2C(=O)C3CCC(C)(C2=O)C3(C)C)cc1 (centres undefined),/,/,-16.6,/,4.1
O=C(O)c1ccccc1Nc1cccc(C(F)(F)F)c1,24.7,7.1,1.4,-1.2,15.1*
COc1cccc2cc(C(=O)NCc3ccco3)c(=O)oc12,30.6,15.4,-7.8,18.7,-7.3
COCCCn1c(C(=O)N2CC(C)OC(C)C2)cc2c(=O)n3ccccc3nc21 (centres undefined),54.3*,/,-6.3,/,/
CCOC(=O)c1c(NC(N)=O)sc(C)c1C,-16.8,-15.8,-4.6,6.8,0.1
COc1cccc(CN(C)C(=O)CN2C(=O)NC(c3ccccc3)(c3ccccc3)C2=O)c1,/,/,0.2,/,/
Cc1cccn2c(=O)c3cc(C(=O)NCC4CCCO4)n(C)c3nc12 (centres undefined),/,/,/,/,1.5
O=C(COC(=O)c1cc(NS(=O)(=O)c2cccs2)ccc1O)Nc1cc(Cl)ccc1Cl,68.6*,1.6,-4.7,-11.6,7.1
COc1ccc(OC)c(C2CC(=O)N3CN(c4cccc(Cl)c4C)CSC3=C2C#N)c1 (centres undefined),18.4,6.7,12.1,52.2*,-4.3
CC1(c2nnc(-c3ccc(Cl)cc3)o2)CC(c2cccnc2)=NO1 (centres undefined),/,/,1.3,/,/
COc1ccccc1-c1c(C#N)c(N)nc2c1CCc1ccccc1-2,98.1*,19.7,24.7,26.8,-2.9
CC(=O)c1sc2nc(-c3ccco3)ccc2c1N,70.3*,/,11.0,/,11.1
O=C(CCCc1ccncc1)c1ccccc1,/,/,11.3,/,/
CC(CNc1nc2ccc(Cl)cc2n2cnnc12)c1ccccc1 (centres undefined),-17.4,/,1.3,/,/
CCOc1ccc(NC2=C(OC)C(=O)c3ccccc3C2=O)cc1,56.6*,26.4,1.9,26.7,1.0
C[C@@H]1O[C@@H](Oc2c(-c3ccc(O)c(O)c3)oc3cc(O)cc(O)c3c2=O)[C@H](O)[C@H](O)[C@H]1O,/,/,9.8,/,/
Cc1cc(C(=O)N/N=C/c2ccc(-c3ccc(C)c(Cl)c3)o2)n[nH]1,57.7*,/,-9.8,/,-1.3
COc1cc2[nH]c(C(=O)NCc3ccccc3)cc2c(OC)c1OC,21.4,/,-1.9,/,/
CC(C)(C)OC(=O)[C@H](Cc1ccccc1)NC(=O)c1nc[nH]c1C(=O)NC1CCN(C(=O)OC(C)(C)C)CC1,-8.7,13.5,-0.3,51.8*,-4.2
COc1ccc(F)cc1S(=O)(=O)Nc1ccncc1,-16.8,/,6.5,/,/
CN1C(=O)N(C)c2cccc3cccc1c23,8.2,/,3.5,/,/
SMILES,UBC9 SUMO inh,G6PDH counter,HKDC1 inh,Diaphorase inh,p97 inhibitor
NC(=O)CC(NC(=O)Cc1cccc2ccccc12)c1ccc(NCCc2ccccc2F)c([N+](=O)[O-])c1 (centres undefined),50.2*,/,0.5,/,/
CCn1cc(C(=O)NCCCN2CCCC(C)C2)c(=O)c2cc(S(=O)(=O)N(C)C3CCCCC3)ccc21 (centres undefined),3.6,/,-3.3,/,/
COc1ccc(-c2cc(C(F)(F)F)n3ncc(C(=O)NCc4ccco4)c3n2)cc1,63.7*,6.0,0.1,27.0,-0.1
O=C1C=CC(=O)C(CNc2ccc(C(=O)OCc3ccccc3)cc2)=C1,/,/,46.7*,/,/
COc1ccc(NC(=O)CN(c2ccccc2)S(=O)(=O)N(C)C)cc1OC,-14.9,10.8,-5.8,0.9,3.4
O=c1[nH]cc(N=Cc2cc([N+](=O)[O-])ccc2O)c(=O)[nH]1,15.8,/,/,/,/
COc1c(Cl)cc(C(=O)NN)cc1Cl,3.8,-0.5,-6.6,-15.2,0.0
O=c1c(Cl)c(O)c2cccc3c4ccccc4n1c23,15.4,2.7,20.0,52.3*,12.5
Cc1ccc(C)c(NC(=S)N2CCC(NC(=O)c3ccco3)CC2)c1,-3.9,/,-4.2,/,/
CSC(=S)N/N=C/c1ccccc1,-0.1,2.6,-7.4,73.2*,4.7
CCc1c(C)c2cc(Cl)c(O)c(CN(C)C)c2oc1=O,51.1*,-5.2,-6.7,12.9,-3.9
Cc1ccc(C)c2[nH]c(=O)c(C(c3nnnn3Cc3ccco3)N3CCc4ccccc4C3)cc12 (centres undefined),30.7,18.4,1.4,56.7*,1.4
CCOc1ccccc1Oc1c(C)oc2cc(OC(=O)c3ccco3)ccc2c1=O,37.4,6.0,-0.8,5.4,-5.0
C#CCOCCOCCOCCNc1nc(N2CCN(C(=O)C(Cc3ccc(O)cc3)n3cc(C(N)CC(C)C)nn3)CC2)nc(N2CCN(C(=O)C(Cc3cc4ccccc4[nH]3)n3cc(C(N)C(C)CC)nn3)CC2)n1 (centres undefined),-15.7,-1.5,/,-34.5,14.2
COC(=O)c1ccc(COC(=O)[C@@H]2CC(O)CN2S(=O)(=O)c2ccccc2[N+](=O)[O-])cc1 (some centres undefined),/,/,-2.8,/,/
O=c1cc(-c2ccccc2)nc2c(-c3ccccc3)c(C(F)(F)F)[nH]n12,50.6*,/,12.2,/,3.0
O=C(c1ccc2c(c1)[nH]c(=S)n1c3ccccc3nc21)N1CCN(c2ncccn2)CC1,60.7*,-26.7,2.4,7.6,6.3
Cn1c(C(=O)NCC2CCCO2)cc2c(=O)n3ccccc3nc21 (centres undefined),52.9*,8.3,6.9,6.6,0.7
O=C(/C=C/c1ccncc1)c1ccc(NC(=O)c2ccccc2F)cc1,70.2*,2.2,11.7,-12.6,11.4
CC12CCC(C(=O)N(CSC(=S)N/N=C\c3ccccc3O)C1=O)C2(C)C (centres undefined),31.5,5.1,-25.6,56.7*,-0.4
COCCNC(=O)CCC1CCN(Cc2ccc(-c3ccccc3)cc2)CC1,79.7*,/,-1.0,/,/
N#Cc1c(N)n(-c2cccc(C(=O)O)c2)c2nc3ccccc3nc12,59.8*,/,-0.7,/,5.3
COC(=O)c1ccc(CNC(=O)C2CCC(=O)N(CCc3ccccc3)C2)cc1 (centres undefined),4.8,/,-5.4,/,/
CN(CCC#N)C(=O)COC(=O)c1c2c(nc3ccccc13)/C(=C/c1ccco1)CC2,52.7*,-22.7,12.6,26.0,1.5
Cc1cc2nn(-c3cccc4ccccc34)nc2cc1N,27.9,-23.3,25.4,78.4*,4.4
CC(=O)c1cccc(NC(=O)Nc2ccc3c(c2)OCO3)c1,-8.5,/,-7.1,/,/
CN(c1ccc(C(=O)N2CCN(Cc3ccc4c(c3)OCO4)CC2)cc1)S(=O)(=O)c1ccccc1,-1.9,-4.0,-4.6,15.2,-1.4
